# pEC50: −log10 of the molar value. Activity calls are given as the source filed them. No cut-off for these calls is given here.
# Legend:
# Assay type in all cases: functional, cell-based
# P2Y purinoceptor 6 [1] = target: T1, P2Y purinoceptor 6 (Homo sapiens, UniProt Q15077); assay: Agonist activity at human recombinant P2Y6 receptor expressed in 1321N1 cells assessed as PLC-mediated [3H]IP production
# Outline: (§1)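 Stable 1321N1 astrocytoma line expressing human P2Y6, grown to confluence and labelled 12 h in serum-free, inositol-free DMEM with 0.4 μCi myo-[3H]inositol. Agonists were added in Hepes pH 7.3 with LiCl for 20 min at 37 °C. The reaction was stopped with ice-cold 50 mM formic acid, neutralised with NH4OH, and [3H]inositol phosphates separated on Dowex AG 1-X8. EC50 came from four-parameter logistic fits; ratio to UDP EC50. Triplicates, ≥3 experiments.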
# P2Y purinoceptor 6 [2] = target: T1, P2Y purinoceptor 6; assay: Agonist activity at human recombinant P2Y6 receptor expressed in 1321N1 cells assessed as PLC-mediated [3H]IP production relative to UDP; outline: as §1
# P2Y purinoceptor 2 [3] = target: T2, P2Y purinoceptor 2 (Homo sapiens, UniProt P41231); assay: Agonist activity at human recombinant P2Y2 receptor expressed in 1321N1 cells assessed as PLC-mediated [3H]IP production relative to UTP
# P2Y purinoceptor 4 [4] = target: T3, P2Y purinoceptor 4 (Homo sapiens, UniProt P51582); assay: Agonist activity at human recombinant P2Y4 receptor expressed in 1321N1 cells assessed as PLC-mediated [3H]IP production relative to UTP
# P2Y purinoceptor 2 [5] = target: T2, P2Y purinoceptor 2; assay: Agonist activity at human recombinant P2Y2 receptor expressed in 1321N1 cells assessed as PLC-mediated [3H]IP production
# P2Y purinoceptor 4 [6] = target: T3, P2Y purinoceptor 4; assay: Agonist activity at human recombinant P2Y4 receptor expressed in 1321N1 cells assessed as PLC-mediated [3H]IP production
# P2Y purinoceptor 6 [7] = target: T1, P2Y purinoceptor 6; assay: Agonist activity at human recombinant P2Y6 receptor expressed in 1321N1 cells assessed as PLC-mediated [3H]IP production at 10 uM realtive to UDP
# Outline: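 Human P2Y6 in 1321N1 cells prelabelled with myo-[3H]inositol, then exposed to agonist at 10 μM in Hepes pH 7.3 with LiCl for 20 min at 37 °C. [3H]inositol phosphates were isolated by Dowex anion exchange. Response is expressed as % of the effect of a maximally effective UDP concentration in the same experiment.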
# P2Y purinoceptor 4 [8] = target: T3, P2Y purinoceptor 4; assay: Agonist activity at human recombinant P2Y4 receptor expressed in 1321N1 cells assessed as PLC-mediated [3H]IP production relative to UTP at 10 uM
# T3 sequence (P51582 whole entry): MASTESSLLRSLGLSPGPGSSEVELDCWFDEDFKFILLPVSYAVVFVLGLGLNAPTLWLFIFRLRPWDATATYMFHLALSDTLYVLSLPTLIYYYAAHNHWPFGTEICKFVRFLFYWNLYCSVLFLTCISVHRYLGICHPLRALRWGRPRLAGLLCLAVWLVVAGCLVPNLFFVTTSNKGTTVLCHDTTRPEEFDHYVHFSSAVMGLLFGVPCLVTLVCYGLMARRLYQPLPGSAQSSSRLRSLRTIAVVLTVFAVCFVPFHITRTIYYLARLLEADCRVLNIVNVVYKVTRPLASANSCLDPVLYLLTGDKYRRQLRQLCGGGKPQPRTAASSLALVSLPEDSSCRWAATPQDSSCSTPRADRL
# T1 sequence (Q15077 whole entry): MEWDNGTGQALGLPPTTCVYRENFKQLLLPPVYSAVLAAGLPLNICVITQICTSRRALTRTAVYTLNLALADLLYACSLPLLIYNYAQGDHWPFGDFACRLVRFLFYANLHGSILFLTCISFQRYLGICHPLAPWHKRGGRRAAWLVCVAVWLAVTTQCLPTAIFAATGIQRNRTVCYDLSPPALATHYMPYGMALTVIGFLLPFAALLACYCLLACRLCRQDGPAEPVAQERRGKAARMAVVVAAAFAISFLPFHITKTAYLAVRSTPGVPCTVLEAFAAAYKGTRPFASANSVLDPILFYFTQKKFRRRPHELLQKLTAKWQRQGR
# T2 sequence (P41231 whole entry): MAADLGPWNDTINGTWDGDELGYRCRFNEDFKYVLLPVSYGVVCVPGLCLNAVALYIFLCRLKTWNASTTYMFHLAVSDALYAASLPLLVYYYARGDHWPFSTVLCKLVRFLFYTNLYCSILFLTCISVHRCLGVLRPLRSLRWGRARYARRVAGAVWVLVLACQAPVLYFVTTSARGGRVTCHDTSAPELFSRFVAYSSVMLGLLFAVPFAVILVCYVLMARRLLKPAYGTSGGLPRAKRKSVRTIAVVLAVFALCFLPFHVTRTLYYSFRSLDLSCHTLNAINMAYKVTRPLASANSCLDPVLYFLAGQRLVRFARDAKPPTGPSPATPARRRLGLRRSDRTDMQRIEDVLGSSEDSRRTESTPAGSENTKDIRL
Structure (SMILES),pEC50 (P2Y purinoceptor 6 [1]),Ratio EC50 (P2Y purinoceptor 6 [2]),Ratio EC50 (P2Y purinoceptor 2 [3]),Ratio EC50 (P2Y purinoceptor 4 [4]),also measured
O=C(O)CCSc1ccn([C@@H]2O[C@H](COP(=O)(O)OP(=O)(O)O)[C@@H](O)[C@H]2O)c(=O)n1,5.96,–,–,–,–
Nc1nc2c(ncn2[C@@H]2O[C@H](COP(=O)(O)OP(=O)(O)O)[C@@H](O)[C@H]2O)c(=O)[nH]1,4.35,500,54,90,–
Cn1c(=O)ccn([C@@H]2O[C@H](COP(=O)(O)OP(=O)(O)O)[C@@H](O)[C@H]2O)c1=O,5.48,250,24,47,–
[N-]=[N+]=N[C@@H]1[C@H](O)[C@@H](COP(=O)(O)OP(=O)(O)O)O[C@H]1n1ccc(=O)[nH]c1=O,5.82,120,100,15,–
O=C(O)CSc1ccn([C@@H]2O[C@H](COP(=O)(O)OP(=O)(O)O)[C@@H](O)[C@H]2O)c(=O)n1,5.77,–,–,–,–
O=c1ccn([C@@H]2O[C@H](COP(=O)(O)OP(=O)(O)O)[C@@H](O)[C@H]2O)c(=O)[nH]1 [URIDINE_DIPHOSPHATE],7.89,–,–,–,–
O=c1nc(SCc2ccccc2)ccn1[C@@H]1O[C@H](COP(=O)(O)OP(=O)(O)O)[C@@H](O)[C@H]1O,6.10,–,–,–,–
CCCCCCSc1ccn([C@@H]2O[C@H](COP(=O)(O)OP(=O)(O)O)[C@@H](O)[C@H]2O)c(=O)n1,5.31,–,–,–,–
CSc1ccn([C@@H]2O[C@H](COP(=O)(O)OP(=O)(O)O)[C@@H](O)[C@H]2O)c(=O)n1,5.64,–,–,–,–
O=c1[nH]c(=S)ccn1[C@@H]1O[C@H](COP(=O)(O)OP(=O)(O)O)[C@@H](O)[C@H]1O,7.10,6,0.53,0.32,–
O=c1ccn([C@@H]2O[C@H](COP(=O)(O)OP(=O)(O)O)C[C@H]2O)c(=O)[nH]1,5.60,190,17,42,pEC50 (P2Y purinoceptor 2 [5]): 6.09; pEC50 (P2Y purinoceptor 4 [6]): 5.51
NC(=O)CSc1ccn([C@@H]2O[C@H](COP(=O)(O)OP(=O)(O)O)[C@@H](O)[C@H]2O)c(=O)n1,4.74,–,–,–,–
O=C(O)CCCSc1ccn([C@@H]2O[C@H](COP(=O)(O)OP(=O)(O)O)[C@@H](O)[C@H]2O)c(=O)n1,5.06,–,–,–,–
O=c1ccn([C@]23CC2[C@H](COP(=O)(O)OP(=O)(O)O)[C@@H](O)C3)c(=O)[nH]1 (some centres undefined),6.64,–,–,–,–
O=c1nc(SCc2ccccc2)ccn1[C@@H]1O[C@H](COP(=O)(O)OP(=O)(O)OC[C@H]2O[C@@H](n3ccc(SCc4ccccc4)nc3=O)[C@H](O)[C@@H]2O)[C@@H](O)[C@H]1O,–,–,–,–,Efficacy (P2Y purinoceptor 6 [7]): < 50%
O=c1ccn([C@@H]2O[C@H](COP(=O)(O)OP(=O)(O)O)[C@@H](O)[C@@H]2F)c(=O)[nH]1,5.26,420,11,7.1,–
O=c1ccn([C@@H]2C3C[C@@]3(COP(=O)(O)OP(=O)(O)O)[C@@H](O)[C@H]2O)c(=O)[nH]1 (some centres undefined),–,> 7000,2,1.7,–
O=c1[nH]c(=O)n([C@@H]2O[C@H](COP(=O)(O)OP(=O)(O)O)[C@@H](O)[C@H]2O)cc1I,7.82,1.1,17,55,–
C=CCSc1ccn([C@@H]2O[C@H](COP(=O)(O)OP(=O)(O)O)[C@@H](O)[C@H]2O)c(=O)n1,6.25,–,–,–,–
N[C@@H]1[C@H](O)[C@@H](COP(=O)(O)OP(=O)(O)O)O[C@H]1n1ccc(=O)[nH]c1=O,5.41,300,1.3,16,–
O=c1ccn([C@@H]2O[C@H](COP(=O)(O)OP(=O)(O)O)[C@@H](O)[C@H]2O)c(=S)[nH]1,7.22,4,0.71,4.8,–
Nc1ncnc2c1ncn2[C@@H]1O[C@H](COP(=O)(O)OP(=O)(O)O)[C@@H](O)[C@H]1O [ADENOSINE DIPHOSPHATE],4.19,> 7000,1.7,–,Activity (P2Y purinoceptor 4 [8]): inactive
O=c1ccn([C@@H]2O[C@H](COP(=O)(O)OP(=O)(O)OC[C@H]3O[C@@H](n4ccc(=O)[nH]c4=O)[C@H](O)[C@@H]3O)[C@@H](O)[C@H]2O)c(=O)[nH]1,5.64,–,–,–,–
Nc1ccn([C@@H]2O[C@H](COP(=O)(O)OP(=O)(O)O)[C@@H](O)[C@H]2O)c(=O)n1,4.06,1000,110,–,Activity (P2Y purinoceptor 4 [8]): inactive
CCSc1ccn([C@@H]2O[C@H](COP(=O)(O)OP(=O)(O)OC[C@H]3O[C@@H](n4ccc(SCC)nc4=O)[C@H](O)[C@@H]3O)[C@@H](O)[C@H]2O)c(=O)n1,–,–,–,–,Efficacy (P2Y purinoceptor 6 [7]): < 50%
CCSc1ccn([C@@H]2O[C@H](COP(=O)(O)OP(=O)(O)O)[C@@H](O)[C@H]2O)c(=O)n1,6.55,–,–,–,–
O=c1ccn([C@@H]2O[C@@]3(COP(=O)(O)OP(=O)(O)O)C[C@H]3[C@H]2O)c(=O)[nH]1,5.46,–,–,–,–
